Results taken from article PMC11068522 (International Journal for Parasitology: Drugs and Drug …, 2024).
Like-named read-outs stand apart in the source and are kept apart here.

Assays:
[1] = tested on: intraerythrocytic stage P. falciparum (strain 3D7); test: In vitro antiplasmodial SYBR Green I-based fluorescence assay, 96 h, strain 3D7; type: cell-based, Plasmodium falciparum; settings: for IC50: 96 h; for inhibition: 3D7, read-out: inhibition of parasite proliferation at the single (highest) concentration tested
Outline: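 Synchronous ring-stage parasites in O+ erythrocytes, 0.5% parasitemia and 1% hematocrit, in RPMI 1640 with HEPES, Glutamax, 11 mM glucose, 200 μM hypoxanthine, gentamicin and 0.6% Albumax II. […] Frozen at −80 °C, then SYBR Safe lysis (20 mM Tris pH 7.5, EDTA, saponin, Triton X-100). Fluorescence as % of untreated control; IC50 from four-parameter fit, mean ± SEM, n = 3.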

Solubility in DMSO = type: physicochemical; settings: other compounds dissolved to 200 mM; these dissolved to between 10 and 100 mM
β-hematin formation = test: Detergent mediated β-hematin assay; type: biochemical; settings: cell-free detergent mediated assay; Fig. S4
[2] = tested on: [Na^+]cyt of isolated trophozoite-stage 3D7 parasites (PfATP4); test: Cytosolic Na+ measurements; type: cell-based, Plasmodium falciparum; settings: isolated 3D7 trophozoites; 13i 1 μM and 10 μM, cipargamin 50 nM; final 85–90 min
Outline: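 Saponin-freed trophozoite-stage 3D7 parasites loaded with SBFI, in 96-well plates at 37 °C in saline (125 mM NaCl, 5 mM KCl, 1 mM MgCl2, 20 mM glucose, 25 mM HEPES, pH 7.1). Controls: DMSO solvent (0.1–0.2% v/v) and a PfATP4-inhibitor positive control. Final [Na+]cyt averaged over 85–90 min of exposure. Three independent experiments on separate days, mean + SEM, Dunnett's test versus DMSO.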

[3] = Plasmodium falciparum, 3D7, 96 h, read-out: IC50 (P. falciparum proliferation), strain 3D7

SMILES	IC50 [1, 3] [µM]	inhibition ([1]; Plasmodium falciparum) [%]	further results
COc1cc(C)ccc1NC(=O)c1nccc2ccccc12 [Compound 12a]	69	–	solubility in DMSO (Solubility in DMSO): lower solubility
COc1cc(C)ccc1NC(=O)c1ccc2ccccc2c1 [Compound 12b]	38	–	effect on β-hematin formation (β-hematin formation): none
COc1cc(C)ccc1NC(=O)c1cnc2ccccc2c1 [Compound 12c]	62	–	–
COc1cc(C)ccc1NC(=O)c1nccc2ccccc12.Cl [Compound 12j]	–	–	reduction of antiplasmodial activity relative to 12a ([1]; compared with isoquinoline carboxamide 12a, strain 3D7): about 2 fold; IC50 ([1]; read-out: IC50 (P. falciparum proliferation), strain 3D7): 136 µM
COc1cc(C)ccc1NC(=S)c1nccc2ccccc12 [Compound 13a]	–	< 50	inhibition of proliferation of P. falciparum ([1]; at concentrations up to 200 μM, strain 3D7): ≤ 50%
COc1cc(C)ccc1NC(=S)c1ccc2ccccc2c1 [Compound 13b]	23	> 50	effect on β-hematin formation (β-hematin formation): none
COc1cc(C)ccc1NC(=S)c1cnc2ccccc2c1 [Compound 13c]	61	> 50	solubility in DMSO (Solubility in DMSO): lower solubility
S=C(Nc1ccccc1)c1nccc2ccccc12 [Compound 13d]	–	< 50	–
S=C(Nc1ccccc1)c1cccnc1 [Compound 13h]	–	< 50	–
CCN(CC)CCCC(C)Nc1ccnc2cc(Cl)ccc12 (stereo not shown) [chloroquine, Chloroquine, reference compound]	–	–	effect on β-hematin formation (β-hematin formation): inhibited
C[C@H]1Cc2c([nH]c3cc(Cl)c(F)cc23)[C@@]2(N1)C(=O)Nc1ccc(Cl)cc12 [cipargamin]	–	–	effect on [Na^+]cyt [2]: significant increase
